The record followed here is ChEMBL document CHEMBL1122240, “Inhibition by carboxamides and sulfoxides of liver alcohol dehydrogenase and ethanol metabolism” (J Med Chem, 1983).

For one data set, the target named is Alcohol dehydrogenase (Equus caballus, UniProt P00327+P00328). Nature of the data set: In vitro inhibition against horse liver alcohol dehydrogenase.
Data set [1] in a line: In vivo inhibition of ethanol metabolism following 1 mMol/Kg i.p. Particulars: ip.
The target of data set [2] is T1, Alcohol dehydrogenase (Equus caballus) (UniProt P00327+P00328). Nature of the data set: Intercept inhibition constant was determined against horse liver alcohol dehydrogenase in presence of acetaldehyde. A digest of the protocol: (§1)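 Purified horse liver enzyme, reverse reaction. Freshly distilled acetaldehyde was varied (1–5 mM; 0.4–2.0 mM in some runs) with 0.1 mM NADH and at least three inhibitor levels. Initial velocities were read as A340 change, 32 points per experiment, and inhibition constants were obtained from double-reciprocal fits.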

Data set [3] in a line: Michaelis-Menten's constant was determined in vivo against rat liver alcohol dehydrogenase in presence of ethanol. It counts as organism-based. A digest of the protocol: (§2)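 Fed male Sprague-Dawley rats (175–280 g) received inhibitor ip (0.1 M sulfoxide or ≤0.46 M amide in saline) at 0–1.0 mmol/kg. Ten minutes later ethanol (3.26 M) was given ip at 7.69, 10.9 or 19.6 mmol/kg. Tail blood was sampled over time and ethanol measured by GC against a tert-butyl alcohol internal standard. Rate was derived by Widmark's method.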

Data set [4] in a line: In vivo inhibition of ethanol metabolism following 1 mMol/Kg i.p.
For data set [5], the target named is T1, Alcohol dehydrogenase (Equus caballus). The experiment in a line: Slope inhibition constant was determined against horse liver alcohol dehydrogenase in presence of acetaldehyde. A digest of the protocol:
as §1

Data set [6] in a line: Slope inhibition constant was determined against purified rat liver alcohol dehydrogenase in presence of ethanol. A digest of the protocol:
(§3)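 Rat liver enzyme partially purified by (NH4)2SO4 fractionation, DEAE-cellulose and Sephadex G-100. Assays ran in 83 mM potassium phosphate pH 7.3 with 40 mM KCl (μ 0.25) at 37.8 °C, with 0.5 mM NAD+, ethanol at 0.4–2 mM and inhibitor at 0–0.6 mM. Initial rates were read at 340 nm, 32 points per experiment.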

Data set [7] can be described thus: Intercept inhibition constant was determined in vivo against rat liver alcohol dehydrogenase in presence of ethanol. It counts as organism-based. In outline: as §2
Data set [8] addresses T1, Alcohol dehydrogenase (Equus caballus). Nature of the data set: Slope inhibition constant was determined against horse liver alcohol dehydrogenase in presence of ethanol. In outline: (§4)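 Purified horse liver enzyme with ethanol varied as substrate and NAD+ as coenzyme. At least three inhibitor concentrations were tested (e.g. 0–0.2 mM). Initial velocities were followed at 340 nm, 32 points in one experiment. Intercept and slope constants were derived from double-reciprocal plots fitted to uncompetitive or noncompetitive equations.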

The target is the same in data set [9]. The experiment in a line: Intercept inhibition constant was determined against horse liver alcohol dehydrogenase in presence of ethanol. A digest of the protocol: as §4
A short description of data set [10]: Intercept inhibition constant was determined in vitro against purified rat liver alcohol dehydrogenase in presence of ethanol. A digest of the protocol:
as §3

The nature of data set [11]: Michaelis-Menten's constant was determined in vitro against purified rat liver alcohol dehydrogenase in presence of ethanol. In outline: as §3
In data set [12] the test system is CC(C)CC(N)=O. The experiment in a line: (§5) Michaelis-Menten's constant was determined against horse liver alcohol dehydrogenase in presence of ethanol. The settings on record: Equus caballus. In outline: as §4
Data set [13] relates to [O-][S+]1CCCC1. The data set is described as §5. The settings on record: Equus caballus. In outline:
as §4

Data set [14] has as its system CC(C)CC(N)=O. Nature of the data set: (§6) Michaelis-Menten's constant was determined against horse liver alcohol dehydrogenase in presence of acetaldehyde. The settings on record: Equus caballus. A digest of the protocol:
as §1

Data set [15] has as its system [O-][S+]1CCCC1. Described as §6. Particulars: Equus caballus. In outline:
as §1

Sequence of Alcohol dehydrogenase (Equus caballus) (from UniProt P00327+P00328) (P00328 whole entry, looked up): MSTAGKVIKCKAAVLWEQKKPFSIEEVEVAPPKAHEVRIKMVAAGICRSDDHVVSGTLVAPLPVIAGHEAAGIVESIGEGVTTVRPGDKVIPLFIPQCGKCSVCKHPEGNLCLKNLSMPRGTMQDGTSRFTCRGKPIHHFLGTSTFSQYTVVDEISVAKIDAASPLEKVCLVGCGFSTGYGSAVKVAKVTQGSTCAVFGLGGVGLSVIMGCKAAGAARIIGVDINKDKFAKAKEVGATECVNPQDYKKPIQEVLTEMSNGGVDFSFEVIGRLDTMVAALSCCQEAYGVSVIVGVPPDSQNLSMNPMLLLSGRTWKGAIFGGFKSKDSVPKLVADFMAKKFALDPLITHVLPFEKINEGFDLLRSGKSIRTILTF
Sequence of Alcohol dehydrogenase (Equus caballus) (from UniProt P00327+P00328) (P00327 whole entry, looked up): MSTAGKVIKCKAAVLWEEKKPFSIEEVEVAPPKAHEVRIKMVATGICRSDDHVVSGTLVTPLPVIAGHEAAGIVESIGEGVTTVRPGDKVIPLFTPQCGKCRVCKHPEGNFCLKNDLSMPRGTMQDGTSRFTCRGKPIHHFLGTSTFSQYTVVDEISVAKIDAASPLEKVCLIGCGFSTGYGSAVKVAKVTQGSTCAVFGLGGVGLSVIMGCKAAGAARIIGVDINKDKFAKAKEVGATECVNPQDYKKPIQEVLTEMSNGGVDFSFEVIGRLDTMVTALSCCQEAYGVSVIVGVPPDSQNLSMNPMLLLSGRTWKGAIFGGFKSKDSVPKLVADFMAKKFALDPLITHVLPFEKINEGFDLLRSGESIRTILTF

The Ki is the dissociation constant of the complex between target and ligand, obtained from inhibition or displacement. A lower Ki goes with higher affinity. By inhibition in vivo is commonly meant the change of the read-out against control, counted positive when it falls. Read a low inhibition in vivo as a weak effect. Regarding `NC(=O)CCO`, the Ki on Alcohol dehydrogenase turned out to be 8500 µM. In data set [1], the inhibition in vivo at 1000 µmol/kg amounted to 15%.

The compound `O=C1CC[S+]([O-])CC1` yielded a Ki at Alcohol dehydrogenase of 9700 µM.

For the compound `CCCCCCCCC(N)=O` [NONANOAMIDE], the inhibition in vivo at 1000 µmol/kg in data set [1] turned out to be 15%.

For the compound `NC(=O)CSCC(N)=O`, at Alcohol dehydrogenase, the Ki came out at 36000 µM. For the same compound, the inhibition in vivo at 1000 µmol/kg in [1] came out at 7%.

`COCC(N)=O` [METHOXYACETAMIDE] registered a Ki at Alcohol dehydrogenase of 600 µM. Further, in data set [1], the inhibition in vivo at 1000 µmol/kg came out at 18%.

`[O-][S+]1CCOCC1` displayed a Ki on Alcohol dehydrogenase of 10600 µM.

In general, inhibition refers to the relative decrease from the control value, in per cent. On Alcohol dehydrogenase, `[O-][S+]1CCCC1` yielded an inhibitory constant (Ki) of 19 µM. The Kii in [2] turned out to be 71 µM; in data set [7], 340 µM/kg; in data set [9] it was 19 µM; in data set [10], 200 µM. Also, the Km in data set [3] was 2000 µM/kg; in data set [11], 350 µM. Besides, the inhibition in [4] amounted to 63%. For the same compound, the values for the Kis in data set [5], in data set [6] and in data set [8] were 11 µM, 230 µM and 130 µM, respectively.

At Alcohol dehydrogenase, `NC(=O)C(F)(F)C(F)(F)C(F)(F)F` [HEPTAFLUOROBUTYRAMIDE] registered a Ki of 2000 µM.

For the compound “Alcohol dehydrogenase (Equus caballus) (from UniProt P00327+P00328)”, the Km was determined as 900 µM in the data set on CC(C)CC(N)=O [12], 620 µM in [O-][S+]1CCCC1 [13], 150 µM in the data set with CC(C)CC(N)=O [14] and 230 µM in [O-][S+]1CCCC1 [15].

`CC(C)CC[S+](C)[O-]` (stereo unspecified) came in with a Ki at Alcohol dehydrogenase of 430 µM. Also, in [1], the inhibition in vivo at 1000 µmol/kg worked out at 19%.

For the compound `NC(=O)CCCCCO`, at Alcohol dehydrogenase, the Ki was determined as 1500 µM. For the same compound, in data set [1], the inhibition in vivo at 1000 µmol/kg came out at 24%.

Consider `[O-][S+]1CCC1`, for which, on Alcohol dehydrogenase, the inhibition constant (Ki) stood at 150 µM. Moreover, the inhibition in vivo at 1000 µmol/kg in data set [1] came to 25%.

Compound `O=C1CCCCN1` had a Ki at Alcohol dehydrogenase of 13000 µM.

As for `CC[S+](C)[O-]` (stereo unspecified), the Ki at Alcohol dehydrogenase is 500 µM. This compound registered an inhibition in vivo at 1000 µmol/kg in data set [1] of 16%.

Consider `[O-][S+]1CCCCC1`, for which the Ki on Alcohol dehydrogenase amounted to 480 µM. This compound also gave an inhibition in vivo at 1000 µmol/kg in data set [1] of 21%.

Compound `[O-][S+]1CCNCC1` yielded a Ki on Alcohol dehydrogenase of 120000 µM.

Take `NC(=O)C(O)CCO` (stereo unspecified): the Ki on Alcohol dehydrogenase was 5800 µM.

Compound `CC(C)(Br)C(N)=O` displayed an inhibition in vivo at 1000 µmol/kg in data set [1] of 5%.

Take `C[S+]([O-])c1ccccc1` (stereo unspecified) [METHYLPHENYLSULFOXIDE]: the Ki at Alcohol dehydrogenase was 200 µM. This compound also registered an inhibition in vivo at 1000 µmol/kg in data set [1] of 19%.

`CC(C)CC(N)=O` [ISOVALERAMIDE] yielded a Ki at Alcohol dehydrogenase of 20 µM. Besides, the Kii in data set [2] was 460 µM; in data set [7], 180 µM/kg; in [9], 20 µM; in data set [10], 20 µM. For the same compound, the Km in data set [3] was found to be 1500 µM/kg. For the same compound, the Kis in [5] came to 11 µM; in data set [8], 160 µM. Moreover, in data set [1], the inhibition in vivo at 1000 µmol/kg came out at 78%.

On Alcohol dehydrogenase, `NC(N)=S` [THIOUREA] displayed a Ki of 42000 µM.

`C=C[S+]([O-])c1ccccc1` (stereo unspecified) registered a Ki at Alcohol dehydrogenase of 500 µM.

As to `CCCCCCCCCCCCCC[S+](C)[O-]` (stereo unspecified), the inhibition constant Ki on Alcohol dehydrogenase turned out to be 10 µM. The compound also yielded an inhibition in vivo at 1000 µmol/kg in [1] of 15%.

Compound `CC(C)C(=O)NN` gave an inhibition constant Ki at Alcohol dehydrogenase of 2900 µM.

For the compound `NC(=O)CCCl`, the Ki on Alcohol dehydrogenase was 5300 µM. The compound further displayed an inhibition in vivo at 1000 µmol/kg in [1] of 15%.

`CC(C)C[S+](C)[O-]` (stereo unspecified) came in with a Ki at Alcohol dehydrogenase of 340 µM. In addition, in data set [1], the inhibition in vivo at 1000 µmol/kg came to 14%.

On Alcohol dehydrogenase, `CC(C)(C)CC(N)=O` had a Ki of 150 µM. Also, the inhibition in vivo at 1000 µmol/kg in [1] stood at 71%.

Regarding `CC(C)C(N)=O` [ISOBUTYRAMIDE], the Ki at Alcohol dehydrogenase was determined as 220 µM. In data set [1], the inhibition in vivo at 1000 µmol/kg was 36%.

The compound `NC(=O)C1CC1` [CYCLOPROPANECARBOXYLIC ACID AMIDE] displayed a Ki on Alcohol dehydrogenase of 790 µM. Also, the inhibition in vivo at 1000 µmol/kg in data set [1] amounted to 29%.

In the case of `CCCCCC[S+](C)[O-]` (stereo unspecified), the Ki at Alcohol dehydrogenase stood at 47 µM. The inhibition in vivo at 1000 µmol/kg in [1] was determined as 67%.

`CC[S+]([O-])CC`: on Alcohol dehydrogenase, the Ki was 1100 µM.

The compound `C[S+]([O-])Cc1ccccc1` (stereo unspecified) displayed a Ki on Alcohol dehydrogenase of 5000 µM. Moreover, the inhibition in vivo at 1000 µmol/kg in data set [1] was determined as 13%.

Compound `CC[S+]([O-])c1ccccc1` (stereo unspecified) had an inhibition constant (Ki) on Alcohol dehydrogenase of 12500 µM.

Take `NNC(N)=S` [THIOSEMICARBAZIDE]: the Ki on Alcohol dehydrogenase was 1900 µM.

On Alcohol dehydrogenase, `NC(=O)CCCO` had an inhibition constant Ki of 6800 µM. Besides, in data set [1], the inhibition in vivo at 1000 µmol/kg stood at 5%.

With `NC(=O)CCCCO`, the Ki at Alcohol dehydrogenase was found to be 4400 µM. In [1], this compound returned an inhibition in vivo at 1000 µmol/kg of 9%.
